# This is a sample that favours compounds with a hit; in the whole collection about 2.5% have one here.
# GRK2 inh: compounds blocking aptamer binding on GRK2 – biochemical, human GRK2, bead flow cytometry, HTS, primary screen. inhibition of aptamer binding, % at 10 µM. FAM-aptamer displacement from GRK2. 0.59% of 330,000 active. Beta-adrenergic receptor kinase 1 (Homo sapiens), P25098;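 active means inhibition of aptamer binding above 40%, roughly 3 SD of noise, on plates passing a quality check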;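 further: median bead fluorescence of bound FAM aptamer so fluorescent compounds give negative values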
# Target sequence (P25098 whole entry, looked up): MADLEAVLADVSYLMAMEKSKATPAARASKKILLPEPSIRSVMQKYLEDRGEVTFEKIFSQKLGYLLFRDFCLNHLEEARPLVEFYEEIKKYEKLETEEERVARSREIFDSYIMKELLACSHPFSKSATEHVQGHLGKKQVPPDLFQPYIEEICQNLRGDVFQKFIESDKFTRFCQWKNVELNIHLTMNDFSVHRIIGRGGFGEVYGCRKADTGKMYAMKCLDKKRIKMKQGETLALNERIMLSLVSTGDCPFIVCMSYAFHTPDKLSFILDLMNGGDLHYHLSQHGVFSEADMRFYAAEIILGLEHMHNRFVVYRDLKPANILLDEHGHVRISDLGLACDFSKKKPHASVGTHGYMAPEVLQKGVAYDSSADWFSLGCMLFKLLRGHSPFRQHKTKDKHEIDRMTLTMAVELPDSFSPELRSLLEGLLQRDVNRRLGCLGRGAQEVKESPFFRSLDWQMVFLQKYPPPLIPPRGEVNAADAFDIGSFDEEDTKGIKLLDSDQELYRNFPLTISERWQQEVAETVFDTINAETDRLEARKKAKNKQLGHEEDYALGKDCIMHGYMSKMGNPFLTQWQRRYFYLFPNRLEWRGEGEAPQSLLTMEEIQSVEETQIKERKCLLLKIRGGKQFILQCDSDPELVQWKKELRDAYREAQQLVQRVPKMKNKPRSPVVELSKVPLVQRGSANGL
# SENP1 inh: human SENP1 catalytic domain inhibitors, primary screen, biochemical, FRET, uHTS. inhibition, % at 10 µM. recombinant SENP1 catalytic domain, CyPet-SUMO1-YPet FRET cleavage. 0.21% of 360,000 active. Sentrin-specific protease 1 (Homo sapiens), Q9P0U3. AID 624204, 2012;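 active means inhibition at least 30% at 10 µM, raw YFP signal under a set limit, fluorescence ratio 0.5 to 1.5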;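 further: 0% = enzyme with DMSO and 100% = no enzyme wells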
#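 Assay system – human recombinant His6-tagged SENP1 catalytic domain enzyme · Input – SENP1 enzyme, 20 pM final · Buffer or medium – Tris pH 8 buffer plus EDTA, NaCl, BME, BSA, NP40, catalase · Schedule – 50 min reaction at room temperature · Technique – FRET read of cyan and yellow fluorescence · Control set – no-enzyme wells low, DMSO-plus-enzyme wells high control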
# NadD block: inhibitors of S. aureus NadD, primary screen, biochemical, colorimetric, uHTS; 0.78% of 360,000 active; inhibition, % at 20 µM; Nicotinate-nucleotide adenylyltransferase NadD (Staphylococcus aureus N315); purified NadD enzyme, colorimetric absorbance read-out; in the data active means inhibition above about 26%
# B2AR ag: beta2AR agonists driving receptor internalization, primary screen, cell-based, FAP fluorogen, flow cytometry. Beta-2 adrenergic receptor (Homo sapiens), P07550. Am2.2-beta2AR cells. response, % (concentration not given with the values). 0.43% of 340,000 active;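 active means response above a set limit, near 3 SD of response in nonfluorescent compounds, cut at about 42% in these data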
# ABHD5 PLIN5 PPI: ABHD5-PLIN5 interaction inhibitors, primary screen, cell lysate, split luciferase complementation, luminescence. inhibition, % at 4 µM. Perilipin-5 (Homo sapiens) + 1-acylglycerol-3-phosphate O-acyltransferase ABHD5 (Homo …. Split G. princeps luciferase complementation, 4 h. 0.78% of 360,000 active. AID 602281, 2012;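 active means inhibition above the mean inhibition across every tested compound plus 3 SD, cut at about 22% in these data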;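 further: 0% = DMSO only wells and the 100% control is not disclosed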
# NadD inh conf: inhibitors of S. aureus NadD, confirmation, biochemical, colorimetric, single concentration; shares compounds with NadD block; purified S. aureus NadD, colorimetric enzyme assay; inhibition, % at 20 µM; 13% of 2,000 active; AID 624309, 2012; in the data active means inhibition mostly above about 42%, no sharp cut-off; inactive means mostly below about 42%
# Numbers without * were called inactive; · = not tested or not shown.
SMILES,GRK2 inh,SENP1 inh,NadD block,B2AR ag,ABHD5 PLIN5 PPI,NadD inh conf
CCOC(=O)c1ccc(S(=O)(=O)NCCNCc2ccccc2)cc1,0,1,-3,1,0,·
Cc1sc2nc(COC(=O)c3cccc(S(=O)(=O)N(C)c4ccccc4)c3)[nH]c(=O)c2c1C,4,-47,37*,-22,-4,4
O=C1C(=O)c2ccccc2C(O)=C1c1ccccc1F,2,2,-5,-8,0,·
C[C@@]12C(C[C@H](O)[C@@]34C[C@@H](CCC13)[C@@H](CO)C4=O)[C@](C)(C(=O)O)CC[C@@H]2O (stereo partly drawn),·,2,-6,·,12,·
COc1ccc(/C=N/NC(=O)c2nc(Cl)c(Cl)c(N)c2Cl)cc1COc1ccc(F)cc1F,3,1,53*,27,-4,4
COc1ncc(-c2ccc(N3C(c4ccsc4)=Cc4ccc(F)cc4C3CC(=O)c3ccco3)cc2)cn1 (stereo not drawn),·,4,35*,·,2,10
O=C(/C=C/c1cccc(Br)c1)NCC1CCCCC1,0,0,-1,-14,-4,·
COc1ccccc1N1CSC2=C(C#N)C(c3ccc(SC)cc3)CC(=O)N2C1 (stereo not drawn),3,-75,35*,-6,-25,39
CSc1ccc(C=NNc2ccc(S(=O)(=O)Nc3ccccc3C(=O)O)cc2[N+](=O)[O-])cc1,0,5,41*,-3,2,21
O=C(CCc1nnc2n(CCc3ccccc3)c(=O)c3ccccc3n12)NCCCN1CCCCC1,0,3,-12,-12,12,·
COC(=O)c1c(NC(=O)COC(=O)c2ccc(NC(=O)CC#N)cc2)sc2c1CCCCC2,2,-45,82*,-4,-8,25
CCCc1cc(C(=O)OC)c2ccccc2n1,0,0,-3,3,-6,·
CN(CC(=O)Nc1ccc(Cl)cc1F)C1CCS(=O)(=O)C1 (stereo not drawn),2,-1,-4,8,-5,·
COc1ccc(C(=O)c2sc(Nc3cccc(OC)c3)c(C(=O)Nc3cccc(C)c3C)c2N)cc1,0,-8,36*,21,-3,-11
COc1ccc(CNC(=O)c2cc(-c3ccc(OC)c(OC)c3)on2)cc1,1,-1,-7,3,-6,·
N=c1c(S(=O)(=O)c2ccc(Cl)cc2)cc2c(=O)n3ccccc3nc2n1C1CCCCC1,3,-25,43*,2,2,21
CCCCCCCCN1C(=O)[C@H](CC(=O)N2CCCC2)C[C@@]2(C(=O)OCC)CCCC=C12,·,1,12,·,7,·
Cc1nc([N+](=O)[O-])cn1CC(=O)c1ccc(OC(F)(F)F)cc1,0,3,-7,11,5,·
O=C(NC(=S)Nc1ccccc1N1CCCC1)c1ccc(-c2cccc([N+](=O)[O-])c2)o1,0,-25,32*,2,-7,3
CCn1c(SCC(=O)Nc2nc(-c3ccc(C)cc3)cs2)nnc1-c1ccccc1O,1,1,37*,11,-2,43*
O=C(O)c1ccc(CSc2nnc(-c3ccc(Cl)cc3)o2)cc1,3,1,2,6,8,·
Cc1ccccc1NC(=O)CSc1nnc(-c2ccco2)c(-c2ccco2)n1,10,15,15,-11,19,·
O=[N+]([O-])c1cccc(-c2cc(-c3cc(Br)ccc3O)[nH]n2)c1,1,1,38*,16,-6,4
N=C1C(c2nc(-c3ccc(Br)cc3)cs2)=C(O)CN1NC(=O)c1ccc([N+](=O)[O-])cc1,0,1,7,3,13,·
COC(=O)c1ccc(N/C=C/C(=O)c2ccccc2)cc1,2,-44,5,-2,-2,·

# Screens deposited in PubChem BioAssay by several laboratories.
